Screens: PubChem, several laboratories
The sample as a whole holds a higher share of hits than the screen did.
CHOP inhibitor = CHOP inhibition in unfolded protein response. CHO-K1 CHOP-promoter luciferase, tunicamycin-induced, 15-18 h. 220,000 tested, 3.8% active. inhibition, % at 10 µM;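 active = compounds that reduced the stress-induced luciferase reporter signal by more than about 70% of percent inhibition, limit read from the data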
TLR9-MyD88 inh = inhibitors of human TLR9-MyD88 binding; Q9NR96+Q99836; CHO BLA complementation TLR9-MyD88, CCF4 FRET ratio; inhibition, % at 4.98 µM; 340,000 tested, 0.21% active;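 active = inhibition above the mean over all tested compounds plus 3 SD, cut at about 21% in these data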
TLR4 MyD88 comp = inhibitors of human TLR4-MyD88 binding. HeLa CL3-4 TLR4/MyD88 BLA complementation, FRET ratio. inhibition, % at 8.4 µM. 200,000 tested, 0.18% active. AID 861; in the data active = inhibition above about 25%
NOD2 RIPK2 PPI = inhibitors of human NOD2-RIPK2 interaction; O43353; CHO BLA complementation NOD2-RIPK2, CCF4 ratio; inhibition, % at 4.98 µM; 360,000 tested, 0.38% active; AID 624267; in the data active = inhibition above about 21%
Target sequence (O43353 whole entry, looked up): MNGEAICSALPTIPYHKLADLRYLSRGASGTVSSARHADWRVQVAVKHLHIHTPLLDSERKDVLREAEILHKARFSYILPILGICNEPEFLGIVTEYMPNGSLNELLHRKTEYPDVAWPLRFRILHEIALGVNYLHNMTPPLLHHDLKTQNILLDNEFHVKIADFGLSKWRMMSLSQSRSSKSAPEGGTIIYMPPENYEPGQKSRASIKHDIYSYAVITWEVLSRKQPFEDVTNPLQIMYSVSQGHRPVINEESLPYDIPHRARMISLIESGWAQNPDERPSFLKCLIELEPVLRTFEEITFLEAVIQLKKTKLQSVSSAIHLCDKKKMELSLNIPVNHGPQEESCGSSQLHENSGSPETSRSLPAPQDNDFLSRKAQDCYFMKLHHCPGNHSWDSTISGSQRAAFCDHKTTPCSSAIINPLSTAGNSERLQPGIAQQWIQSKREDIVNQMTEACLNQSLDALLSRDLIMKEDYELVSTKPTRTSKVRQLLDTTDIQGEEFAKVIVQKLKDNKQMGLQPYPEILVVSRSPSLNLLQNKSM
CHOP UPR activ = activators of apoptotic arm of unfolded protein response (CHOP) | CHO-CHOP luciferase reporter, UPR activation, luminescence; percent of tunicamycin response over DMSO baseline | activation, % at 10 µM | 330,000 tested, 0.34% active | AID 449763;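 active = at 10 µM dose, activation of 40% or more, normalized to positive control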
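Assay system: CHO cells with stable CHOP pathway luciferase reporter; Buffer or medium: F12 plus 10% serum; Times: 16-18 h cell attachment, then 6 h compound exposure, 37 °C; Signal: luciferase luminescence; Read-out basis: percent activation relative to tunicamycin control; Control set: tunicamycin high control, DMSO low control.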
XBP1 UPR activ = adaptive UPR (XBP1) activation. CHO-XBP1 luciferase reporter, IRE1-XBP1 UPR activation, luminescence; percent of tunicamycin response, DMSO as zero. activation, % at 20 µM. 330,000 tested, 0.33% active. AID 463104;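 active = versus positive control, 20 µM dose yields 30% or more activation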
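Assay system: IRE1-XBP1 luciferase reporter CHO line. Input: 1000 cells/well. Buffer or medium: F12 with 10% serum. Doses: 20 µM, 1% DMSO. Times: overnight seeding at 37 °C, 6 h compound treatment at 37 °C. Technique: Steady-Glo luciferase glow luminescence, 10 min after reagent addition.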
CHOP inh conf = confirmation of CHOP induction inhibitors. shares compounds with CHOP inhibitor. CHO-CHOP promoter luciferase reporter, tunicamycin-induced, luminescence. inhibition, % at 10 µM. 2,100 tested, 45% active. AID 504437;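 active = mean of three repeat readings of reporter signal inhibition above a set limit, cut at about 70% in these data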
Each line names hits and unclear results; the compound was inactive in the other large screens (follow-up assays come after a bar, where shown).

FC(F)(F)c1cccc(NC(=S)N2CCN(c3cccc(C(F)(F)F)c3)CC2)c1	CHOP inhibitor 107.4 | CHOP inh conf 116.2
COc1cccc(CN(C(=O)/C=C/c2ccco2)C2CCS(=O)(=O)C2)c1 (centres undefined)	none (no result: CHOP inhibitor, TLR4 MyD88 comp)
COc1ccc(N2CC(C(=O)Nc3nnc(SCC(=O)NCC4CCCO4)s3)CC2=O)cc1 (centres undefined)	none (no result: CHOP inhibitor, TLR4 MyD88 comp)
Cc1ccc(NC(=O)C(OC(=O)c2ccccc2Cl)c2ccccc2)cc1Cl (centres undefined)	none
O=c1[nH]c(CN2CCN(Cc3ccccc3)CC2)nc2scc(-c3ccccc3)c12	none (no result: TLR4 MyD88 comp)
O=C(On1c(-c2ccccc2)nc2ccccc2c1=O)c1ccco1	CHOP inhibitor 104 | CHOP inh conf 116
N#Cc1cccc(NC(=O)CNc2cccc(S(=O)(=O)N3CCCCC3)c2)c1	none (no result: CHOP inhibitor, TLR4 MyD88 comp)
Cc1ccc(-n2c(SCc3ccc(C(=O)O)cc3)nnc2-c2ccncc2)cc1	none (no result: TLR4 MyD88 comp)
COc1ccc2c(Cl)c(C(=O)N/N=C/c3ccc4c(c3)OCO4)sc2c1	CHOP inhibitor 107 | CHOP inh conf inactive
O=C(Nc1ccc(Cl)cc1)N1CCC(c2nc(-c3ccc(F)cc3)no2)CC1	CHOP inhibitor 104 | CHOP inh conf inactive
COc1ccc(C2=CC(=O)C=CC2=O)cc1	CHOP inhibitor 103 (no result: TLR9-MyD88 inh, TLR4 MyD88 comp, NOD2 RIPK2 PPI, CHOP UPR activ, XBP1 UPR activ) | CHOP inh conf inactive
COc1ccc(C(=O)NC2CC2)cc1OC1CCN(Cc2ccccc2)CC1	none (no result: CHOP inhibitor, TLR4 MyD88 comp)
Cc1ccc(SCCSc2nc(C)cc(=O)[nH]2)cc1	none (no result: CHOP inhibitor, TLR4 MyD88 comp)
O=c1nc(SCc2c(F)cccc2Cl)nc(-c2ccc(Cl)cc2)[nH]1	CHOP inhibitor 100.9 (no result: TLR4 MyD88 comp) | CHOP inh conf inactive
CC(C)c1ccc(NC(=O)CSc2nc(-c3ccccc3F)nc3nc[nH]c23)cc1	CHOP inhibitor 100.1 | CHOP inh conf 94.3
O=C(c1ccco1)N(CCC(c1ccccc1)c1ccco1)Cc1ccc(F)cc1 (centres undefined)	CHOP inhibitor 107.6 | CHOP inh conf inactive
O=C(NNC(=O)c1cccc2ccccc12)c1ccc(-c2ccccc2)cc1	CHOP inhibitor 97.9 | CHOP inh conf 82.1
Cc1ccc(OCCOCCOc2cccc3cccnc23)c(Br)c1	none
Fc1c(F)c(C(F)(F)F)c(F)c(F)c1N/N=C\c1cccs1	CHOP inhibitor 100.6 | CHOP inh conf 88.6
Cc1ccc(S(=O)(=O)N/N=C\c2cn(-c3ccccc3)nc2-c2ccccc2)cc1	CHOP inhibitor 96.7 | CHOP inh conf inactive
O=C(N/N=C/c1ccncc1)c1cc2c(ccc3ccccc32)o1	CHOP inhibitor 108.6 | CHOP inh conf inactive
C=C(C(=O)c1ccccc1)C(C)C(=C)C(=O)c1ccccc1	CHOP inhibitor 100 (no result: CHOP UPR activ, XBP1 UPR activ) | CHOP inh conf 110
Cc1ccc2nc(SCC(=O)Nc3ccc4c(c3)CCC4)[nH]c2c1	none
CC1=NNC(=O)/C1=C\c1cn(-c2ccccc2)nc1-c1ccc(F)cc1	CHOP inhibitor 106 (no result: CHOP UPR activ, XBP1 UPR activ) | CHOP inh conf 119
COc1ccc(OCCN(C)Cc2ccccc2)cc1	none
CC(C)CCn1c(SCc2ccc(Cl)cc2)nc2c1c(=O)[nH]c(=O)n2C	CHOP inhibitor 97 | CHOP inh conf 93
CCSc1nc2ccccc2n1C(=O)/C=C/c1ccc(OC)c(OC)c1	CHOP inhibitor 105.0 | CHOP inh conf 113.7
COc1cc2c(cc1OC)C(c1cc(C)ccc1C)CC(=O)N2 (centres undefined)	none (no result: CHOP inhibitor, TLR4 MyD88 comp)
CC(C)Cc1ccc(C(C)C(=O)Nc2nccs2)cc1 (centres undefined)	CHOP inhibitor 96.2 | CHOP inh conf 94.1
Cc1cc(C)c(S(=O)(=O)NCCn2c(C)cc3ccccc32)c(C)c1	CHOP inhibitor 101.5 | CHOP inh conf 74.8
COc1cccc(-c2nc(-c3ccc4c(c3)NC(=O)CO4)cs2)c1	none
CNc1nc(-c2ccccc2)[n+](-c2ccc(C)cc2)s1	CHOP inhibitor 97 (no result: CHOP UPR activ, XBP1 UPR activ) | CHOP inh conf inactive
COc1ccc(-c2cn[nH]c2-c2ccc(OC)cc2O)cc1	none (no result: CHOP inhibitor, TLR4 MyD88 comp)
O=C(Nc1ccc2c(c1)CCCN2C(=O)c1cccs1)c1c(F)cccc1Cl	none (no result: CHOP inhibitor, TLR4 MyD88 comp)
O=C(N/N=C/c1cccs1)c1cccc(NC(=O)c2ccc(Cl)cc2)c1	CHOP inhibitor 104.4 (no result: TLR9-MyD88 inh, NOD2 RIPK2 PPI) | CHOP inh conf 117.9
COc1cccc2c1OC[C@@H](CO)[C@H]2N(C)C(=O)Nc1ccccc1	none
O=c1[nH]c2ccc(Cl)cc2c(-c2ccccc2)c1SC(=S)N1CCOCC1	CHOP inhibitor 98.9 | CHOP inh conf inactive
CC(C)(C)c1ccc(CN2N=Nc3ccccc3S2(=O)=O)cc1	CHOP inhibitor 107.9 | CHOP inh conf 123.7
O=C(N/N=C/c1ccc(Br)s1)Nc1ccccc1	CHOP inhibitor 97.4 | CHOP inh conf inactive
CCCCc1cc(=O)oc2cc(OCc3nn[nH]n3)ccc12	none (no result: TLR4 MyD88 comp)
CN(C)CCNC=C(C(=O)Nc1ccc(Cl)cc1Cl)C(=O)Nc1ccc(Cl)cc1Cl	CHOP inhibitor 99.0 | CHOP inh conf inactive
COc1ccc(COc2cc(-c3cccc(OC)c3)nc3ccc(NC(C)=O)cc23)cc1	none
CCCCCCCCCS(=O)(=O)N/N=C/c1cccc([N+](=O)[O-])c1	CHOP inhibitor 99 | CHOP inh conf 97
CC(C(=O)NC1=NCCS1)N1C(=O)c2ccccc2C1=O (centres undefined)	none
CCN(CC)CCCNC(=O)CN1N=C(c2ccc(OC)cc2)CCC1=O	none (no result: CHOP inhibitor, TLR4 MyD88 comp)
O=C(c1cc(COc2ccc3c(c2)CCCC3)on1)N1CCCC1	none (no result: CHOP inhibitor, TLR4 MyD88 comp)
CCN(C(=O)COC(=O)c1cc([N+](=O)[O-])ccc1N1CCOCC1)C1CCS(=O)(=O)C1 (centres undefined)	none (no result: CHOP inhibitor, TLR4 MyD88 comp)
CCCC(=O)NC(Nc1cccc(C(F)(F)F)c1)C(Cl)(Cl)Cl (centres undefined)	none
O=[N+]([O-])c1cnccc1-n1nnc2ccccc21	none (no result: CHOP inhibitor, TLR9-MyD88 inh, TLR4 MyD88 comp, CHOP UPR activ, XBP1 UPR activ)
CC(C)C(NC(=O)c1ccco1)C(=O)OCC(=O)Nc1ccc(C(N)=O)cc1 (centres undefined)	none
CC(=O)c1ccc(N2CCN(S(=O)(=O)c3ccc4c5c3CC(=O)N5CC(C)S4)CC2)cc1 (centres undefined)	none (no result: CHOP inhibitor, TLR4 MyD88 comp)
Cc1ccc(-c2nc(N)s[n+]2-c2ccccc2)cc1	none (no result: CHOP UPR activ, XBP1 UPR activ)
CCCC(=O)NC(Nc1cc(C(F)(F)F)ccc1Cl)C(Cl)(Cl)Cl (centres undefined)	CHOP inhibitor 96.6 | CHOP inh conf inactive
CCN(CC)c1ncnc2c1ncn2Cc1c(Cl)cccc1Cl	none
